ChEMBL document CHEMBL1131879, “Inhibition of macrophage migration inhibitory factor (MIF) tautomerase activity by dopachrome analogs” (Bioorg Med Chem Lett, 1999)

What was measured:
[1] = target: T1, Macrophage migration inhibitory factor (Homo sapiens) (UniProt P14174); assay: Inhibitory activity against macrophage migration inhibitory factor tautomerase (MIF) at a concentration of 0.5 mM
T1 sequence (whole entry): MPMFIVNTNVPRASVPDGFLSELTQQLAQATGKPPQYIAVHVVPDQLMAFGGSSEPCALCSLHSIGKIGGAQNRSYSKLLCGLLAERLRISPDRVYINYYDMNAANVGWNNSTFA
Method in brief: (§1)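 Recombinant human MIF expressed in E. coli. The substrate is L-dopachrome methyl ester, generated by oxidizing 10 mM precursor stocks in 10 mM sodium phosphate, pH 6.0, with sodium periodate for 10 min, then quenching with methionine. Final substrate is 0.5 mM, with test compound at the stated concentration. The reaction starts on adding MIF from a 20 mg/mL stock. Percent inhibition is taken from the absorbance decrease at 475 nm over 1 min.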

[2] = target: T1, Macrophage migration inhibitory factor (Homo sapiens); assay: Inhibitory activity against macrophage migration inhibitory factor tautomerase (MIF) at a concentration of 0.02 mM; method in brief: as §1
[3] = target: T1, Macrophage migration inhibitory factor (Homo sapiens); assay: Inhibitory activity against macrophage migration inhibitory factor tautomerase (MIF) at a concentration of 0.25 mM; method in brief: as §1
[4] = target: T1, Macrophage migration inhibitory factor (Homo sapiens); assay: Inhibitory activity against macrophage migration inhibitory factor tautomerase (MIF) at a concentration of 0.125 mM; method in brief: as §1
[5] = target: T1, Macrophage migration inhibitory factor (Homo sapiens); assay: Inhibitory activity against macrophage migration inhibitory factor tautomerase (MIF) at a concentration of 0.06 mM; method in brief: as §1

## CCOC(=O)/C=C/C1=CC(O)C(O)=CC1 (stereo not drawn)
[1]
  inhibition: 0%

## COC(=O)[C@]1(C)CC2=CC(=O)C(O)=CC2=N1
[1]
  inhibition: 45%

## CCCC(C(N)=O)C1=CC(O)C(O)=CC1 (stereo not drawn)
[1]
  inhibition: 0%

## C[N+]1=C2C=C(O)C(=O)C=C2C(O)C1 (stereo not drawn)
[2]
  inhibition: 21%
[3]
  inhibition: 79%
[4]
  inhibition: 54%
[1]
  inhibition: 98%

## CC1(C(=O)O)CC2=CC(=O)C(O)=CC2=N1 (racemic)
[1]
  inhibition: 35%

## C[C@@]1(C(=O)O)CC2=CC(=O)C(O)=CC2=N1
[1]
  inhibition: 29%

## CC1N=C2C=C(O)C(=O)C=C2C1O (stereo not drawn)
[3]
  inhibition: 88%
[5]
  inhibition: 22%
[4]
  inhibition: 54%
[1]
  inhibition: 92%

## COC(=O)C1(C)CC2=CC(=O)C(O)=CC2=N1 (racemic)
[1]
  inhibition: 34%

## O=C1C=C2C(=NC(C(=O)O)C2O)C=C1O (stereo not drawn)
[3]
  inhibition: 98%
[5]
  inhibition: 9%
[4]
  inhibition: 41%
[1]
  inhibition: 100%
